Test results as given in ChEMBL document CHEMBL3526048, “In vitro metabolism of rivoglitazone, a novel peroxisome proliferator-activated receptor γ agonist, in rat, monkey, and human liver microsomes and freshly isolated hepatocytes” (Drug Metab Dispos, 2011).

How the values were obtained:
[1] = biological target: Cytochrome P450 2C9 (Homo sapiens, UniProt P11712); assay: Activity of human CYP2C9 expressed in microsomes isolated from baculovirus infected insect cell assessed as enzyme-mediated 5-hydroxy-5-(4-((6-methoxy-1-methyl-1H-benzo[d]imidazol-2-yl)methoxy)benzyl)thiazolidine-2,4-dione formation at 20 uM after 2 hrs by radio-HPLC/LC-MS/MS analysis in presence of NADPH-generating system and NADPH-generating system/SAM; assay type: ADME
[2] = system: Liver microsome; assay: Drug metabolism in Sprague-Dawley rat liver microsomes assessed as formation of 3-(4-((6-methoxy-1-methyl-1H-benzo[d]imidazol-2-yl)methoxy)phenyl)-2-(methylsulfonyl)propanamide at 20 uM after 2 hrs by radio-HPLC/LC-MS/MS analysis in presence of NADPH-generating system/SAM; assay type: ADME
[3] = system: Liver microsome; assay: Drug metabolism in human liver microsomes assessed as formation of (2S,3S,4S,5R,6R)-6-((1-carboxy-2-(4-((6-methoxy-1-methyl-1H-benzo[d]imidazol-2-yl)methoxy)phenyl)ethylthio)carbonylamino)-3,4,5-trihydroxytetrahydro-2H-pyran-2-carboxylic acid at 20 uM after 4 hrs by radio-HPLC/LC-MS/MS analysis in presence of UDPGA and UDPGA/SAM; assay type: ADME
[4] = Drug metabolism in rat hepatocytes assessed as formation of 3-(4-((6-methoxy-1-methyl-1H-benzo[d]imidazol-2-yl)methoxy)phenyl)-2-(methylthio)propanoic acid at 30 uM after 3 hrs by radio-HPLC/LC-MS/MS analysis in presence of NADPH-generating system/SAM and UDPGA/SAM; assay type: ADME, cell-based, Hepatocyte
[5] = biological target: Cytochrome P450 3A5 (Homo sapiens, UniProt P20815); assay: Activity of human CYP3A5 expressed in microsomes isolated from baculovirus infected insect cell assessed as enzyme-mediated 3-(4-((6-methoxy-1-methyl-1H-benzo[d]imidazol-2-yl)methoxy)phenyl)-2-(methylthio)propanoic acid formation at 20 uM after 2 hrs by radio-HPLC/LC-MS/MS analysis in presence of NADPH-generating system/SAM and UDPGA/SAM; assay type: ADME
In short: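 cDNA-expressed human CYP3A5 in baculovirus-insect-cell microsomes (1 mg/ml protein) was incubated with [¹⁴C]rivoglitazone (20 μM) in 50 mM potassium phosphate (pH 7.4) or 100 mM Tris-HCl (pH 7.5). NADPH-generating system: 2 mM NADP⁺, 20 mM glucose 6-phosphate, 2 units/ml G6PDH, 10 mM MgCl₂. Incubation ran 2 h at 37°C with shaking; insect-cell control supersomes served as control. Acetonitrile stop, supernatant concentrated, then radio-HPLC, LC-MS and LC-MS/MS.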

[6] = biological target: T1, UDP-glucuronosyltransferase 1A1 (Homo sapiens, UniProt P22309); assay: Activity of human UGT1A1 expressed in microsomes isolated from baculovirus infected insect cell assessed as enzyme-mediated (2S,3S,4S,5R,6R)-3,4,5-trihydroxy-6-(5-(4-((6-methoxy-1-methyl-1H-benzo[d]imidazol-2-yl)methoxy)benzyl)-2,4-dioxothiazolidin-3-yl)tetrahydro-2H-pyran-2-carboxylic acid formation at 20 uM after 4 hrs by radio-HPLC/LC-MS/MS analysis in presence of UDPGA; assay type: ADME
T1 sequence (P22309 whole entry): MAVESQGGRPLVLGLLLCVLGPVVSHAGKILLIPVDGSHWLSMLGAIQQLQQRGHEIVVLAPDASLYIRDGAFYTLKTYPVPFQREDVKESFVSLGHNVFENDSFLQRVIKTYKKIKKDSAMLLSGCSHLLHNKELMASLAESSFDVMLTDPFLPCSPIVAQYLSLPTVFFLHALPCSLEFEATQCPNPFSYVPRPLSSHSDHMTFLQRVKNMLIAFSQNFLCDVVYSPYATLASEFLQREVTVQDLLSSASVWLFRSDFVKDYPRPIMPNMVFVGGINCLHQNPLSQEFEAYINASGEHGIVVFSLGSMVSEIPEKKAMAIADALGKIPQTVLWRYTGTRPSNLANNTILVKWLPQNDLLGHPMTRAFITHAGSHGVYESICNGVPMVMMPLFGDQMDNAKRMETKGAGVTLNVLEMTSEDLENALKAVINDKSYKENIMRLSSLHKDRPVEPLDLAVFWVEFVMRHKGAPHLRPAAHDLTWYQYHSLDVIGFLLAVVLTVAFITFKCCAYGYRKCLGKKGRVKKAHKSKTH
In short: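 Alamethicin (50 μg/mg protein, 15 min on ice) pretreated expressed human UGT microsomes (1 mg/ml protein) from baculovirus-infected insect cells. Incubation with [¹⁴C]rivoglitazone (20 μM) in 100 mM Tris-HCl (pH 7.5) with 10 mM MgCl₂, started by 5 mM UDPGA, 4 h at 37°C with shaking. UGT insect-cell control supersomes were run alongside. Acetonitrile stop, concentrated supernatant analysed by radio-HPLC, LC-MS and LC-MS/MS.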

[7] = Drug metabolism in rat hepatocytes assessed as formation of 5-(4-((6-hydroxy-1-methyl-1H-benzo[d]imidazol-2-yl)methoxy)benzyl)thiazolidine-2,4-dione at 30 uM after 3 hrs by radio-HPLC/LC-MS/MS analysis in presence of NADPH-generating system and NADPH-generating system/SAM; assay type: ADME, cell-based, Hepatocyte
[8] = Drug metabolism in rat hepatocytes assessed as formation of 2-mercapto-3-(4-((6-methoxy-1-methyl-1H-benzo[d]imidazol-2-yl)methoxy)phenyl)propanoic acid at 30 uM after 3 hrs by radio-HPLC/LC-MS/MS analysis in presence of UDPGA, UDPGA/SAM and NADPH-generating system; assay type: ADME, cell-based, Hepatocyte
[9] = Drug metabolism in monkey hepatocytes assessed as formation of (2S,3S,4S,5R,6R)-6-((1-carboxy-2-(4-((6-methoxy-1-methyl-1H-benzo[d]imidazol-2-yl)methoxy)phenyl)ethylthio)carbonylamino)-3,4,5-trihydroxytetrahydro-2H-pyran-2-carboxylic acid at 30 uM after 3 hrs by radio-HPLC/LC-MS/MS analysis in presence of UDPGA and UDPGA/SAM; details: cynomolgus monkey
[10] = biological target: T2, Cytochrome P450 2C8 (Homo sapiens, UniProt P10632); assay: Activity of human CYP2C8 expressed in microsomes isolated from baculovirus infected insect cell assessed as enzyme-mediated 2-mercapto-3-(4-((6-methoxy-1-methyl-1H-benzo[d]imidazol-2-yl)methoxy)phenyl)propanoic acid formation at 20 uM after 2 hrs by radio-HPLC/LC-MS/MS analysis in presence of NADPH-generating system; assay type: ADME
T2 sequence (P10632 whole entry): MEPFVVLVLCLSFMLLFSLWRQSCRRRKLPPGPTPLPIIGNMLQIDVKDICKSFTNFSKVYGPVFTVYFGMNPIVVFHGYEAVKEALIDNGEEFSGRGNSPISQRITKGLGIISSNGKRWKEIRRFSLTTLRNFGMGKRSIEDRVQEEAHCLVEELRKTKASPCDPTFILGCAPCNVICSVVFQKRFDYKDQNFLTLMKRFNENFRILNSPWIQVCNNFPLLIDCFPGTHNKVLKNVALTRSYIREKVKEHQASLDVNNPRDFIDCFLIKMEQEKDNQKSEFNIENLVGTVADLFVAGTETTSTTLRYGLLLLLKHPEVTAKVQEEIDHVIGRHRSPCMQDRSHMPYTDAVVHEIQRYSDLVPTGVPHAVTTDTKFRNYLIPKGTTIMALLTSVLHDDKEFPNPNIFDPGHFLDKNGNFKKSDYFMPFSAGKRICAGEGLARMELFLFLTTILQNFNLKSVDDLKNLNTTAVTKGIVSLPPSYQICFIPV
In short: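 Baculovirus/insect-cell microsomes expressing single human CYPs, 1 mg/ml protein, with 50 mM potassium phosphate (pH 7.4) or 100 mM Tris-HCl (pH 7.5). NADPH-generating system: 2 mM NADP⁺, 20 mM glucose 6-phosphate, 2 units/ml G6PDH, 10 mM MgCl₂. [¹⁴C]rivoglitazone at 20 μM, 2 h at 37°C with shaking. Control used insect-cell control supersomes. Stopped with acetonitrile; supernatant concentrated under nitrogen; metabolites analysed by radio-HPLC, LC-MS and LC-MS/MS.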

Chain of Cytochrome P450 2C9 (P11712 whole entry): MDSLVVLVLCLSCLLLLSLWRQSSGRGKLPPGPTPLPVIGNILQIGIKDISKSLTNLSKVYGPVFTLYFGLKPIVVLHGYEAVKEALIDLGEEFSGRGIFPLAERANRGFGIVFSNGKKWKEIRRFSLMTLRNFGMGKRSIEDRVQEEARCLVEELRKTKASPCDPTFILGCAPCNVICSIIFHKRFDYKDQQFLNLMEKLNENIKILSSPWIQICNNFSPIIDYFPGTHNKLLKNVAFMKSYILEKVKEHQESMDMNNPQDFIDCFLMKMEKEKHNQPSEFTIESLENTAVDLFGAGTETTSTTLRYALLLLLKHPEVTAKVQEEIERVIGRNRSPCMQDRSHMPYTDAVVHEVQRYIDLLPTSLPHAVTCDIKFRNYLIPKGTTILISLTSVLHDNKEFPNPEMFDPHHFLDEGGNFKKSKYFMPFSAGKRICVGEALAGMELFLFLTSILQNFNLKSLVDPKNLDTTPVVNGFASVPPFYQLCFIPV
Chain of Cytochrome P450 3A5 (P20815 whole entry): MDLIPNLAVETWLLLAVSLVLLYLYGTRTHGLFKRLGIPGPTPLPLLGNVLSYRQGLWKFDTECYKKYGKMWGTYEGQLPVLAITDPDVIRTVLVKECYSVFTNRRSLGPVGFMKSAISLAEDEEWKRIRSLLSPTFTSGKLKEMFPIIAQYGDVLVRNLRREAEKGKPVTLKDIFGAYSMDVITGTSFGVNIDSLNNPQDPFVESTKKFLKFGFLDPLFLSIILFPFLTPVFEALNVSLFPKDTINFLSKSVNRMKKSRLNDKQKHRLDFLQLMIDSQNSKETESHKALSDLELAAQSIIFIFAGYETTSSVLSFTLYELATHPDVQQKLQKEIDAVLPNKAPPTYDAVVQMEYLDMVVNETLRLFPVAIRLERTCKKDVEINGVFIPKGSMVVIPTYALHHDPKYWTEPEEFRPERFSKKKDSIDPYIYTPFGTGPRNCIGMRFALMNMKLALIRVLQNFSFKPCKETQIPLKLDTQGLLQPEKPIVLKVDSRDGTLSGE

- Drug metabolism [1]: metabolite_detected
- Drug metabolism [2]: metabolite_detected
- Drug metabolism [3]: metabolite_detected
- Drug metabolism [4]: metabolite_not_detected
- Drug metabolism [5]: metabolite_not_detected
- Drug metabolism [6]: metabolite_not_detected
- Drug metabolism [7]: metabolite_detected
- Drug metabolism [8]: metabolite_not_detected
- Drug metabolism [9]: metabolite_detected
- Drug metabolism [10]: metabolite_detected
Structure (SMILES): COc1ccc2nc(COc3ccc(C[14CH]4SC(=O)NC4=O)cc3)n(C)c2c1.Cl (racemic)
